# An excerpt weighted towards active compounds, which were near 1.8% of everything screened.
# Runt-SMMHC FRET: inhibitors of human RUNX1 Runt domain binding to CBFb-SMMHC. Q01196+Q13951. Cerulean-Runt/Venus-CBFb-SMMHC FRET ratio 530/480, 1 h. inhibition, % at 20 µM. 0.74% of 220,000 active. AID 1434;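 active = mean inhibition across duplicate retests at 20 µM reaching about 50%, limit read from the data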;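 also: 0% = DMSO wells and 100% = wells with excess untagged CBFb-SMMHC; inhibitors lower the FRET ratio by blocking Runt binding to CBFb-SMMHC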
# RanGTP-Imp inh: disruptors of Ran-importin-beta complex formation – biochemical, FRET, CFP-Ran, YFP-importin-beta, homogeneous, primary screen. cell-free CFP-Ran/YFP-importin-beta FRET ratio. inhibition, % (test concentration not listed). 1.1% of 300,000 active. AID 2216;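 active = more than half of the replicate wells show a fall in the fluorescence ratio signal beyond about 16%, limit read from the data, passing the limit was not always enough; inconclusive = exactly half of the replicate wells pass the set limit; inactive = fewer than half of replicates pass the limit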;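 also: 0% = DMSO wells and 100% = Ran loaded with GDP instead of GTP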
# Runt-CBFb FRET: Runt domain-CBFb interaction inhibition | Q01196+Q13951 | Cerulean-Runt/Venus-CBFb FRET ratio 530/480, 1 h | inhibition, % at 20 µM | 0.46% of 220,000 active;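 active = inhibition over about 50% at 20 µM in the single-dose screen, limit read from the data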;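 also: 0% = DMSO wells and 100% = excess unlabeled CBFb competitor control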
#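 Reagent – Venus-CBFb binding partner, 100 nM · Assay system – Cerulean-tagged RUNX1 Runt domain (FRET donor) fusion protein · Input – 100 nM per protein · Incubation – two 1 h room-temperature incubations shielded from light · Measured by – FRET fluorescence · Medium – Tris buffer pH 7.5 with salts and BSA · Benchmarks – unlabeled CBFb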
# Hck-Nef inh: human Hck-Nef kinase inhibition. AID 463187. Recombinant Hck-YEEI plus Nef, Z-Lyte FRET kinase assay. inhibition, % at 20 µM. P08631. 0.68% of 220,000 active;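 active = Hck-Nef kinase inhibition above about 50%, limit read from the data; inactive = inhibition below that limit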;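 also: 0% = DMSO with Hck plus Nef and 100% = Hck alone without Nef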
# Target sequence (P08631 whole entry, looked up): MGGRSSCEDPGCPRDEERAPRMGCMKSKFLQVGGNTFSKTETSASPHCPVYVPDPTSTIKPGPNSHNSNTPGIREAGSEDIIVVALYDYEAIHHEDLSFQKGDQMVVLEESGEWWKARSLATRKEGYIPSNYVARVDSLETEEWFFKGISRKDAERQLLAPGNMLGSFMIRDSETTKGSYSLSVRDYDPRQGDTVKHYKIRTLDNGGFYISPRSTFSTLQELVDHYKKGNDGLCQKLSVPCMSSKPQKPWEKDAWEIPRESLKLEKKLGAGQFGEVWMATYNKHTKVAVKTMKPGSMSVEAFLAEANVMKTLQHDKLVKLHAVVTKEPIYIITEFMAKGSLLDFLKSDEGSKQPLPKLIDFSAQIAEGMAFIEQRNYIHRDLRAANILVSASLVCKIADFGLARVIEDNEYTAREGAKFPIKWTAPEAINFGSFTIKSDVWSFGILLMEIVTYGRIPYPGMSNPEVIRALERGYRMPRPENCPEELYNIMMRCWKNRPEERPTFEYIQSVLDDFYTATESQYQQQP
# Hck-Nef confirm: Hck-Nef kinase inhibition, confirmation. AID 463188. shares compounds with Hck-Nef inh. Recombinant Hck-YEEI:Nef, Z-Lyte FRET kinase assay. 28% of 1,300 active. calls only at 10 µM;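 active = average inhibition of at least 50%, with Z-scores no higher than 3 in both the phospho-tyrosine peptide and fluorescence counterscreens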
# An asterisk follows results filed as active; i = inactive; ? = inconclusive; . = no result shown; + = active, no number.
SMILES,Runt-SMMHC FRET,RanGTP-Imp inh,Runt-CBFb FRET,Hck-Nef inh,Hck-Nef confirm
COc1ccc(N2CCN(C(=O)CCN3C(=S)NC(C)(C)CC3C)CC2)cc1 (stereo unspecified),-1,0,0,26,.
CCN(CC)c1ccc(-c2nnc(SCC(=O)Nc3ccccc3C#N)n2-c2ccccc2)cc1,-2,9,-4,66*,+
COC(=O)c1ccc(C(=O)N=c2sccn2C)cc1,.,-1,.,.,.
COc1ccc2cc(C(=O)c3ccccc3)c(=O)oc2c1,5,-4,2,1,.
CCn1cc(C2C(C(=O)Nc3ccc(Br)cn3)=C(C)NC3=C2C(=O)CCC3)c(C)n1 (stereo unspecified),74*,3,30,23,.
CCN1CCN(Cc2ccc(NC(=O)c3ccc(C)c(NC(=O)c4cc(-c5ccc(Br)cc5)n[nH]4)c3)cc2C(F)(F)F)CC1,40,3,2,96*,+
CCOC(=O)c1cc(CC)sc1NC(=O)COc1ccc2c(C)cc(=O)oc2c1,1,6,-3,55*,i
Cc1ccc(-c2nc3cccnc3s2)cc1NS(=O)(=O)c1cccs1,-3,0,1,1,.
CCCc1nc(SCC(=O)NNC(=O)C2CCCCC2)c2ccccc2n1,-1,-4,5,75*,i
CC(C)n1cnc2cc(NCc3ccco3)ccc21,3,-2,5,79*,i
CCC(Sc1nc2ccccc2c2nc3ccccc3n12)C(=O)NCc1ccco1 (stereo unspecified),-1,0,-3,70*,+
COc1cc(C(=O)NC2CCCNC2)cc(OC)c1OC (stereo unspecified),-7,.,-2,.,.
O=c1/c(=C\c2cc([N+](=O)[O-])cc([N+](=O)[O-])c2O)sc2nc3ccccc3n12,31,.,25,71*,+
O=C/C(=C\Nc1ccc(Cl)cn1)c1nc2cc(Cl)ccc2o1,-40,8,-19,13,.
Cc1ccc(NC(=O)CSCC(=O)N(C)CC(=O)Nc2cccc(F)c2)cc1,.,5,.,.,.
Cc1cc(C)c2c(N)c3ccccc3nc2n1,78*,135*,11,53*,i
Nc1c(Cl)ncnc1N/N=C/c1ccc(O)cc1,-3,0,9,52*,i
Cc1ccc(C(=O)OCC(=O)NNC(=O)COc2ccc(Cl)cc2)c(O)c1,.,2,.,.,.
CC1(C)CC(=O)C2=C(C1)c1c(ccc3ccccc13)NC2c1cc([N+](=O)[O-])cc([N+](=O)[O-])c1O (stereo unspecified),-7,-2,29,51*,+
N#Cc1c(-c2ccco2)nc(SCC(=O)Nc2cccc(Cl)c2)[nH]c1=O,6,-3,17,56*,+
CN(C)CCCNC(=S)N(CCCO)Cc1cc2cc3c(cc2[nH]c1=O)OCO3,.,3,.,.,.
Cc1ccc(C(=O)Nn2c(N)c(S(=O)(=O)c3ccc(C)cc3)c3nc4ccccc4nc32)cc1,6,-4,-2,0,.
COCCCNC(=O)CN1C(=O)c2ccccc2C1=O,1,-3,-1,-3,.
Cc1c(CCC(=O)O)c(=O)oc2c(C)c3occ(-c4ccc(Cl)cc4)c3cc12,.,6,.,.,.
CCC(C)Nc1nc(N)c([N+](=O)[O-])c(Nc2cc(OC)ccc2OC)n1 (stereo unspecified),-2,2,-3,52*,i
SMILES,Runt-SMMHC FRET,RanGTP-Imp inh,Runt-CBFb FRET,Hck-Nef inh,Hck-Nef confirm
N#CC(C#N)=C1C=CC=CN1/C(=C\c1ccccc1Cl)C(=O)c1ccccc1,33,.,40,17,.
CCC(C)C(=O)Nc1ccc(OC)cc1[N+](=O)[O-] (stereo unspecified),0,-1,0,0,.
NC(=O)c1c(NC(=O)Cn2nc(C(=O)O)c3ccccc3c2=O)sc2c1CCC2,1,?,-2,91*,i
Cc1ccc(-c2nn(-c3ccccc3)cc2C=C2C(=O)CC(C)(C)CC2=O)cc1,29,0,.,1,.
O=C(COc1ccccc1Cl)Nc1ccc(C(=O)N2CCCCC2)cc1,.,-2,.,.,.
COc1ccc2nc(SCC(=O)NCC(F)(F)F)[nH]c2c1,-8,1,-2,24,.
CN(C)c1ccc(/C=C(\NC(=O)c2ccccc2)C(=O)NCc2cccnc2)cc1,.,8,.,.,.

# Bioassay records from PubChem.
